Bioassay records from PubChem.
This is a sample that favours compounds with a hit; in the whole collection about 3% have one here.
Statin myotox sup: suppressors of simvastatin-induced myotoxicity in C2C12 myotubes. AID 602340. ATP luminescence, 48 h; scaled: DMSO 0, geranylgeraniol control 100. 330,000 tested, 0.78% active. rescue of ATP level, % at 7.49 µM;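 active = mean ATP rescue above about 67%, or every replicate alone reaching that limit, limit read from the data, passing the limit was not always enough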;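 note: myotubes were challenged with 10 µM simvastatin during compound exposure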
PGC1a acetyl inh: lowers PGC1a acetylation signal in U2OS cells | AID 651687 | AlphaScreen anti-acetyl-lysine; with virally co-expressed GCN5 acetyltransferase | inhibition, % at 15.6 µM | 350,000 tested, 0.17% active;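 active = every replicate shows inhibition of at least 40%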
SIRT5 block: sirtuin-5 (human) deacylase inhibition | Q9NXA8 | 330,000 tested, 1.1% active | Purified SirT5, succinyl-peptide AMC, trypsin-coupled fluorescence | inhibition, % at 15 µM; in the data active = inhibition above about 15%
Target sequence (Q9NXA8 whole entry, looked up): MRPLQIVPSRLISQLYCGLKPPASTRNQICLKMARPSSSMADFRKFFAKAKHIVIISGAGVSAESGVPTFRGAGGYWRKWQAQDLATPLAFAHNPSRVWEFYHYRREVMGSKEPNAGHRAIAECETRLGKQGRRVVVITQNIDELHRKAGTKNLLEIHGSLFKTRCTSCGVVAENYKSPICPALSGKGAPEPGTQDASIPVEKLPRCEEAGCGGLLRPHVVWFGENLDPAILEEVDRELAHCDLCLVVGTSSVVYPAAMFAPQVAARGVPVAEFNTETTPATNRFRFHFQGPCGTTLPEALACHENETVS
Cneo AK release: causes C. neoformans cell lysis; lysis activity, % at 15 µM; 360,000 tested, 0.2% active; adenylate kinase release luminescence, 4 h; normalised: neutral wells 0, clomiphene wells 100;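 active = mean lysis activity across replicates of at least 80%, whatever share of replicates individually reach that level; inactive = mean lysis activity below 80%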
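Assay system: C. neoformans cells. Amount: yeast cell density of 5 × 10^6 cells/mL. Technique: AK luminescence. Buffer or medium: YPD. Times: static 4 h at 37 °C with compound, 1 h detection. Dosing: single-point compound dose. Read-out: lysis from increased AK signal.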
S100A4 inh HTS: blocks human S100A4 binding to myosin IIA peptide; P26447; S100A4/TAMRA-MyoIIA peptide fluorescence polarization; inhibition, % at 10.7 µM; 360,000 tested, 0.14% active; AID 652163;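 active = mean inhibition of at least 70% across replicates, with every replicate also reaching that level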
Target sequence (P26447 whole entry, looked up): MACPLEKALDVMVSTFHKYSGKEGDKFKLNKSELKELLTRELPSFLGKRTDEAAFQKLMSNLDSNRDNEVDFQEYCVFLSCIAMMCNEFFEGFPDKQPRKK
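Test system: S100A4 monomer protein; Medium: HEPES pH 7.2 with CaCl2, KCl, NaCl, DTT, Triton; Probe or stimulus: TAMRA-labelled myosin IIA heavy-chain peptide probe, 5 nM; Doses: one dose per compound; Times: polarization read 5 min after assay mix addition, stable 5–60 min; Benchmarks: neutral control DMSO, positive control TFP.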
Ecoli rRNA inh: inhibitors of bacterial rRNA selective over humanized ribosomes; GFP signal change (wild-type ribosome), % (concentration not given with the values); AID 720706; E. coli WT GFP vs humanized-ribosome RFP mutants, fluorescence, 24 h; stronger effect = lower value; DMSO median 0, no signal -100; 350,000 tested, 1.6% active;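 active = significant combined selectivity score with lowered wild-type GFP, culture density cut under 30%, mutant RFP and density less affected; inactive = any of these conditions unmet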
A number is an active result; - = inactive; . = no result given; ! = not confirmed by another sample.

SMILES	Statin myotox sup	PGC1a acetyl inh	SIRT5 block	Cneo AK release	S100A4 inh HTS	Ecoli rRNA inh
C[C@H]1CN([C@@H](C)CO)S(=O)(=O)c2ccc(/C=C/c3ccccc3)cc2O[C@@H]1CN(C)C(=O)NC1CCCC1	-	-	31.9	-	-	-
Nc1cc2c(cc1Cl)-c1ccccc1C2=NO	-	-	24	-	-	-
CN(C)C(=O)[C@@H]1[C@@H](CO)[C@@H]2Cn3c(ccc(-c4ccccc4F)c3=O)[C@@H]2N1C(=O)c1cnccn1	-	.	-	-	-	-
O=C1CCC([N+](=O)[O-])C(c2cc(Br)ccc2F)N1 (stereo not drawn)	-	-	-	-	-	-
O=C(c1cc(S(=O)(=O)N2CCCCC2)ccc1F)N1CCCCC1	-	-	-	-	-	-
CO[C@H]1CN(C)C(=O)c2cc(NC(=O)C3CCC3)ccc2OC[C@@H](C)N(Cc2ccc(F)cc2)C[C@@H]1C	-	.	-	-	-	-
Cc1ccc(S(=O)(=O)N(C)C)cc1NC(=O)COC(=O)c1n[nH]c(=O)c2ccccc12	.	-	-	.	-	-
CCCNC(=O)N1CC2(CCN(CC3CCOCC3)CC2)c2c(n(C)c3cc(OC)ccc23)[C@@H]1CO	.	-	.	.	.	-
CCNC(=S)NCc1ccc(F)cc1	.	-	-	-	-	-
COc1ccc(NC(=O)N2CC(=O)N3[C@H](C2)[C@H](c2ccc(C#CCC4CCCC4)cc2)[C@@H]3CO)cc1	.	-	15	.	-	-
COc1ccc(NC(=O)N2CC[C@@H]3[C@@H](CO)N(C)c4ccc(-c5cccc(C(=O)N(C)C)c5)cc4[C@@H]32)cc1	-	-	-	-	-	-
Cc1noc(C)c1NC(=O)N(C)C[C@H]1OCCCC[C@H](C)Oc2ccc(NC(=O)Nc3cccc4ccccc34)cc2C(=O)N([C@H](C)CO)C[C@@H]1C	.	-	.	-	.	-
COCC#Cc1ccc2c(c1)O[C@H](CN(C)Cc1ccccn1)[C@@H](C)CN([C@H](C)CO)S2(=O)=O	-	-	-	-	-	-
CO[C@H]1CN(C)C(=O)c2cc(NC(=O)C3CCCCC3)ccc2OC[C@@H](C)NC[C@@H]1C	-	-	-	-	-	-
COc1ccc(S(=O)(=O)Nc2ccc3c(c2)C(=O)N([C@H](C)CO)C[C@H](C)[C@@H](CN(C)S(=O)(=O)c2ccc(Cl)cc2)OCCCC[C@H](C)O3)cc1	.	-	-	-	-	-
O=C(C[C@@H]1C[C@@H]2c3cc(NC(=O)NC4CCCCC4)ccc3O[C@@H]2[C@H](CO)O1)NCCc1ccccc1	.	.	26.4	.	-	-
C[C@@H]1CN([C@H](C)CO)C(=O)Cc2cc(NC(=O)Nc3ccc(C(F)(F)F)cc3)ccc2O[C@H]1CN(C)Cc1ccc2c(c1)OCO2	-	-	-	-	100.6	-
O=C(CN1CCC(C(O)(c2ccccc2)c2ccccc2)CC1)Nc1ccccc1	-	-	.	-	.	.
O=S(=O)(c1ccccc1F)N1CCC(Oc2ccc(-n3cnnn3)cc2)CC1	-	.	-	-	-	-28
O=C(C[C@H]1CC[C@@H]2[C@H](COC[C@H](O)CN2C(=O)c2ccccc2F)O1)NCc1ccc(Cl)c(Cl)c1	-	-	.	-	.	-
COCCNC(=O)C[C@H]1C[C@H]2c3cc(NC(=O)Nc4ccc(F)cc4)ccc3O[C@H]2[C@H](CO)O1	-	-	.	-	.	-
O=C(NCC[C@@H]1CC[C@@H](NC(=O)C2CC2)[C@H](CO)O1)c1ccc(F)cc1	-	-	-	-	-	-
COc1ccc(C)cc1NC(=O)c1nn(C)cc1Br	-	.	-	-	-	-14.8
COc1cccc(NC(=O)C[C@H]2CC[C@@H]3[C@@H](COc4ccc(NC(=O)c5ccccc5F)cc4C(=O)N3C)O2)c1	-	-	-	-	-	-
Cc1ccc(NC(=O)c2ccc(NCCCN3CCC(C)CC3)c([N+](=O)[O-])c2)cc1F	.	-	-	.	-	-25
SMILES	Statin myotox sup	PGC1a acetyl inh	SIRT5 block	Cneo AK release	S100A4 inh HTS	Ecoli rRNA inh
C[C@@H]1CN([C@H](C)CO)C(=O)c2ccccc2-c2ccccc2CO[C@@H]1CN(C)C(=O)Nc1ccc2c(c1)OCO2	-	-	-	-	-	-
COc1cccc(NC(=S)NC(=O)Cc2ccc(Cl)cc2)c1	-	-	-	83.3	-	-
Cn1nc(-c2ccc(Cl)cc2)cc1NC(=O)Nc1ccccc1	-	.	-	-	-	-44.5
O=C(Nc1ccc(F)c(Cl)c1)C1CCCN(c2cnccn2)C1 (stereo not drawn)	110	-	-	-	-	-
COc1ccccc1NC(=O)N[C@@H]1CC[C@H](CCn2cc(-c3ccccc3OC)nn2)O[C@@H]1CO	-	-	-	-	-	-
O=C(O)c1ccccc1NS(=O)(=O)c1ccc(NNC(=S)Nc2ccc(OC(F)F)cc2)c([N+](=O)[O-])c1	.	-	24	.	-	-
COc1ccc(-c2nc(C#N)c(N3CCCCCC3)o2)cc1OC	.	.	-	.	-	-23
C[C@@H]1CN([C@H](C)CO)C(=O)c2cc(NS(C)(=O)=O)ccc2O[C@H]1CN(C)CC1CCCCC1	-	-	-	-	-	-
O=C(CC1CC1)N1CC2(C1)[C@H](c1ccccc1)[C@H](CO)N2Cc1ccccn1	.	-	-	.	-	-
O=C(CSc1nnc(-c2ccco2)n1-c1ccccc1)Nc1c(Cl)cc(Cl)cc1C(=O)O	-	52	-	-	-	-
Cc1[nH]c2ccccc2c1/C=N\NC(=O)c1ccccc1Cl	-	-	.	-	-	-
O=C(NCc1ccc(F)cc1)c1cccnc1C(=O)O	-	.	23	-	-	-
Cc1noc(C)c1S(=O)(=O)Nc1ccc2c(c1)CC(=O)N([C@@H](C)CO)C[C@H](C)[C@@H](CN(C)Cc1ccc(Cl)c(Cl)c1)O2	79	-	-	-	-	-
O=c1c(O)c(-c2cc(O)c(O)c(O)c2)oc2cc(O)cc(O)c12	-	-	-	-	-	-24
CO[C@H]1CN(C)C(=O)c2cc(NS(=O)(=O)CC(F)(F)F)ccc2OC[C@H](C)N(Cc2cccnc2)C[C@@H]1C	-	-	.	103	-	-
C=CCn1c(COc2cccc(C)c2)nnc1SCn1nnc2ccccc2c1=O	-	.	-	-	-	-43
O=C(c1cnccn1)N1CC(=O)N2[C@H](CO)[C@@H](c3ccc(-c4ccc(F)cc4)cc3)[C@H]2C1	.	-	-	.	124	-
CCOc1ccc(-c2cc(NC(=O)c3c(F)cccc3F)c(C(=O)O)s2)cc1	-	-	-	-	-	-
O=C1C=CC(=O)c2c(O)c(N3CCN(CCOCCO)CC3)c(Br)c(O)c21	.	.	-	.	-	.
COc1ccccc1N1CCN(/N=C/C=C/c2ccccc2[N+](=O)[O-])CC1	.	-	-	-	-	-17
COCC(=O)N1CC(=O)N2[C@H](CO)[C@H](c3ccc(C#CC4CCCCC4)cc3)[C@H]2C1	.	-	-	.	-	-
CCOC(=O)C1(CCOC)CCN(Cc2cnc(-c3cccc(C)c3)nc2)CC1	-	-	20	.	-	-
C[C@@H]1CN([C@H](C)CO)C(=O)c2cc(NC(=O)Nc3ccc4c(c3)OCO4)ccc2O[C@@H](C)CCCCO[C@H]1CN(C)Cc1ccncc1	.	-	-	-	-	-
Cc1cc(OCCCCOc2ccc(S(N)(=O)=O)c(C)c2)ccc1S(N)(=O)=O	-	-	-	-	-	-18.8
COc1cccc(NC(=O)N(C)C[C@H]2Oc3ncc(C4=CCCCC4)cc3C(=O)N([C@H](C)CO)C[C@@H]2C)c1	-	-	19.6	-	-	-
O=C(O)Cc1ccc(N=Nc2c(O)c(C(=O)O)cc3ccccc23)cc1	-	-	31	-	-	-
c1ccc2c(c1)CCN(Cc1nnnn1Cc1ccc3c(c1)OCO3)C2	125	-	.	-	.	.
C[C@H]1CCCCO[C@@H](CN(C)C(=O)Nc2ccccc2)[C@@H](C)CN([C@@H](C)CO)C(=O)c2cc(NS(=O)(=O)c3ccc(F)cc3)ccc2O1	.	.	.	.	.	-
